According to ChEMBL document CHEMBL1127562, “N-substituted spirosuccinimide, spiropyridazine, spiroazetidine, and acetic acid aldose reductase inhibitors derived from isoquinoline-1,3-diones. 2” (J Med Chem, 1994):
One block for each compound: values may come before it. Calls of active or inactive are those of the source. The rule behind the calls is not given here.

Key:
[1] = molecular target: Aldo-keto reductase family 1 member B1 (Bos taurus) (UniProt P16116); test: Inhibition of aldose reductase activity in partially purified bovine lens preparation at 10e-5 M
Method in brief: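 Partially purified bovine lens aldose reductase. Reduction of DL-glyceraldehyde substrate followed spectrophotometrically. Activity expressed as average inhibition at the tested concentrations, 1×10^-5, 1×10^-6, 1×10^-7 and 4×10^-6 M as printed; IC50 in M where given.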

Rattus norvegicus [2] = test: Tested for in vivo inhibition of galactitol accumulation in the lens of galactose-fed rats at the dose of 25.2 (mg/kg/day); NS=Not significant; assay type: functional, organism-based; conditions: Lens of camera-type eye
Rattus norvegicus [3] = test: Tested for in vivo inhibition of galactitol accumulation in the sciatic nerve of galactose-fed rats at the dose of 25.2 (mg/kg/day); NS=Not significant; assay type: functional, organism-based
Method in brief: (§1)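 Rats were given a 20% galactose diet for 4 days, with the test compound administered in the diet. Sciatic nerve galactitol accumulation was measured, and activity is given as % inhibition at the stated daily dose (mg/kg/day). Values are mean ± SEM, n = 6 animals; p < 0.01 unless indicated. NS means no significant inhibition of polyol accumulation.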

Rattus norvegicus [4] = test: Tested for in vivo inhibition of galactitol accumulation in the lens of galactose-fed rats at the dose of 50 (mg/kg/day); assay type: functional, Lens of camera-type eye
Rattus norvegicus [5] = test: Tested for in vivo inhibition of galactitol accumulation in the sciatic nerve of galactose-fed rats at the dose of 50 (mg/kg/day); assay type: functional
Method in brief: (§2)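 Rats fed a 20% galactose diet for 4 days, with test compound given in the diet at the stated daily dose (mg/kg/day). Read-out is inhibition of galactitol (polyol) accumulation in sciatic nerve. Values are % inhibition, mean ± SEM of six animals; p < 0.01 unless marked (some p < 0.05). NS = no significant inhibition of polyol accumulation. Tolrestat was the reference standard.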

Rattus norvegicus [6] = test: Tested for in vivo inhibition of galactitol accumulation in the sciatic nerve of galactose-fed rats at the dose of 97.1 (mg/kg/day); NS=Not significant; assay type: functional, organism-based; method in brief: as §2
Rattus norvegicus [7] = test: Tested for in vivo inhibition of galactitol accumulation in the lens of galactose-fed rats at the dose of 97.1 (mg/kg/day); NS=Not significant; assay type: functional, organism-based; conditions: Lens of camera-type eye
Method in brief: (§3)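 Galactosemic rats were fed 20% galactose for 4 days, with the compound mixed into the diet. […] galactitol accumulation was measured, and activity is given as % inhibition at the stated daily dose (mg/kg/day). Values are mean ± SEM of six animals; p < 0.01 unless indicated. NS means no significant inhibition of polyol accumulation.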

[8] = molecular target: Aldo-keto reductase family 1 member B1 (Bos taurus) (UniProt P16116); test: Inhibition of aldose reductase activity in partially purified bovine lens preparation at 4*10 e-8 M
Rattus norvegicus [9] = test: Tested for in vivo inhibition of galactitol accumulation in the sciatic nerve of galactose-fed rats at the dose of 98 (mg/kg/day); NS=Not significant; assay type: functional, organism-based; method in brief: as §2
Rattus norvegicus [10] = test: Tested for in vivo inhibition of galactitol accumulation in the lens of galactose-fed rats at the dose of 98 (mg/kg/day); NS=Not significant; assay type: functional, organism-based; conditions: Lens of camera-type eye; method in brief: as §3
Rattus norvegicus [11] = test: Tested for in vivo inhibition of galactitol accumulation in the lens of galactose-fed rats at the dose of 69.2 (mg/kg/day); NS=Not significant; assay type: functional, organism-based; conditions: Lens of camera-type eye; method in brief: as §3
Rattus norvegicus [12] = test: Tested for in vivo inhibition of galactitol accumulation in the sciatic nerve of galactose-fed rats at the dose of 69.2 (mg/kg/day); NS=Not significant; assay type: functional, organism-based; method in brief: as §2
Rattus norvegicus [13] = test: Tested for in vivo inhibition of galactitol accumulation in the lens of galactose-fed rats at the dose of 26.1 (mg/kg/day); NS=Not significant; assay type: functional, organism-based; conditions: Lens of camera-type eye
Rattus norvegicus [14] = test: Tested for in vivo inhibition of galactitol accumulation in the sciatic nerve of galactose-fed rats at the dose of 26.1 (mg/kg/day); NS=Not significant; assay type: functional, organism-based; method in brief: as §1
Rattus norvegicus [15] = test: Tested for in vivo inhibition of galactitol accumulation in the sciatic nerve of galactose-fed rats at the dose of 24.9 (mg/kg/day); assay type: functional; method in brief: as §1
Rattus norvegicus [16] = test: Tested for in vivo inhibition of galactitol accumulation in the sciatic nerve of galactose-fed rats at the dose of 1.0 (mg/kg/day); NS=Not significant; assay type: functional, organism-based; method in brief: as §1
Rattus norvegicus [17] = test: Tested for in vivo inhibition of galactitol accumulation in the sciatic nerve of galactose-fed rats at the dose of 25 (mg/kg/day); NS=Not significant; assay type: functional, organism-based; method in brief: as §1
Rattus norvegicus [18] = test: Tested for in vivo inhibition of galactitol accumulation in the lens of galactose-fed rats at the dose of 25 (mg/kg/day); NS=Not significant; assay type: functional, organism-based; conditions: Lens of camera-type eye
Rattus norvegicus [19] = test: Tested for in vivo inhibition of galactitol accumulation in the sciatic nerve of galactose-fed rats at the dose of 55 (mg/kg/day); NS=Not significant; assay type: functional, organism-based; method in brief: as §2
Rattus norvegicus [20] = test: Tested for in vivo inhibition of galactitol accumulation in the sciatic nerve of galactose-fed rats. at the dose of 1.0 (mg/kg/day); NS=Not significant; assay type: functional, organism-based; method in brief: as §2
Rattus norvegicus [21] = test: Tested for in vivo inhibition of galactitol accumulation in the lens of galactose-fed rats at the dose of 24.9 (mg/kg/day); NS=Not significant; assay type: functional, organism-based; conditions: Lens of camera-type eye
Rattus norvegicus [22] = test: Tested for in vivo inhibition of galactitol accumulation in the sciatic nerve of galactose-fed rats at the dose of 1.1 (mg/kg/day); assay type: functional; method in brief: as §1

inhibition [1]: inactive
Compound: NC(=O)CC1C(=O)N(Cc2ccc(Br)cc2F)C(=O)c2ccccc21 (stereo unspecified)
inhibition (Rattus norvegicus [2]): inactive
inhibition (Rattus norvegicus [3]): inactive

inhibition [1]: 43%
Compound: O=C(O)CC1C(=O)N(Cc2ccc(C(F)(F)F)cc2)C(=O)c2ccccc21 (stereo unspecified)

inhibition [1]: inactive
Compound: CC(C)=NN1C(=O)CC2(C(=O)N(Cc3nc4cc(C(F)(F)F)ccc4s3)C(=O)c3ccccc32)C1=O (stereo unspecified)
Inhibition (Rattus norvegicus [4]): 37%
Inhibition (Rattus norvegicus [5]): 95%

inhibition [1]: inactive
Compound: CCCCN1C(=O)c2ccccc2C(CC(=O)NC(=O)OC)C1=O (stereo unspecified)
inhibition (Rattus norvegicus [6]): inactive
inhibition (Rattus norvegicus [7]): inactive

inhibition [8]: 58%
Compound: O=C(O)CC1C(=O)N(Cc2ccc(Cl)c(Cl)c2)C(=O)c2ccccc21 (stereo unspecified)
inhibition (Rattus norvegicus [9]): inactive
inhibition (Rattus norvegicus [10]): inactive

inhibition [1]: 70%
Compound: CN1C(=O)c2ccccc2C(CC(=O)O)C1=O (stereo unspecified)
inhibition (Rattus norvegicus [11]): inactive
inhibition (Rattus norvegicus [12]): inactive

inhibition [8]: 30%
Compound: O=C(O)CC1C(=O)N(Cc2ccc(Br)cc2F)C(=O)c2cc(Cl)ccc21 (stereo unspecified)
inhibition (Rattus norvegicus [13]): inactive
inhibition (Rattus norvegicus [14]): inactive

inhibition [1]: 62%
Compound: CNC(=O)CC1C(=O)N(Cc2ccc(Br)cc2F)C(=O)c2ccccc21 (stereo unspecified)

inhibition [1]: inactive
Compound: CCN1C(=O)CC2(C1=O)C(=O)N(Cc1ccc(Br)cc1F)C(=O)c1ccc(F)cc12 (stereo unspecified)

inhibition [1]: inactive
Compound: CN1C(=O)CC2(C1=O)C(=O)N(Cc1cccc(C(F)(F)F)c1)C(=O)c1ccccc12 (stereo unspecified)
Inhibition (Rattus norvegicus [15]): 28%

inhibition [1]: inactive
Compound: CN1C(=O)CC2(C1=O)C(=O)N(C)C(=O)c1ccc(Cl)cc12 (stereo unspecified)
inhibition (Rattus norvegicus [16]): inactive

inhibition [1]: inactive
Compound: NC(=O)CC1C(=O)N(Cc2ccc(Br)cc2F)C(=O)c2cc(F)ccc21 (stereo unspecified)
inhibition (Rattus norvegicus [17]): inactive
inhibition (Rattus norvegicus [18]): inactive

inhibition [1]: inactive
Compound: CC(=O)NN1C(=O)CC2(C(=O)N(Cc3nc4cc(C(F)(F)F)ccc4s3)C(=O)c3ccccc32)C1=O (stereo unspecified)
Inhibition (Rattus norvegicus [4]): 40%
Inhibition (Rattus norvegicus [5]): 94%

inhibition [1]: inactive
Compound: CCCN1C(=O)CC2(C1=O)C(=O)N(Cc1ccc(Br)cc1F)C(=O)c1ccccc12 (stereo unspecified)
inhibition (Rattus norvegicus [16]): inactive

inhibition [1]: inactive
Compound: NN1C(=O)CC2(C1=O)C(=O)N(Cc1nc3cc(C(F)(F)F)ccc3s1)C(=O)c1ccc(F)cc12 (stereo unspecified)
Inhibition (Rattus norvegicus [4]): 31%
Inhibition (Rattus norvegicus [5]): 97%

inhibition [1]: 45%
Compound: CC1(CC(=O)O)C(=O)N(Cc2ccc(Cl)c(Cl)c2)C(=O)c2ccccc21 (stereo unspecified)

inhibition [1]: inactive
Compound: CN1NC(=O)C2(CC1=O)C(=O)N(Cc1ccc(Br)cc1F)C(=O)c1ccccc12 (stereo unspecified)
inhibition (Rattus norvegicus [19]): inactive

inhibition [1]: inactive
Compound: CCCCN1C(=O)CC2(C1=O)C(=O)N(Cc1ccc(Br)cc1F)C(=O)c1ccc(F)cc12 (stereo unspecified)
inhibition (Rattus norvegicus [20]): inactive

inhibition [8]: 80%
Compound: O=C(O)CC1C(=O)N(Cc2ccc(Br)cc2F)C(=O)c2ccc(F)cc21 (stereo unspecified)
inhibition (Rattus norvegicus [21]): inactive
Inhibition (Rattus norvegicus [15]): 47%

inhibition [1]: inactive
Compound: CN1C(=O)CC2(C1=O)C(=O)N(Cc1ccc(Br)cc1F)C(=O)c1ccccc12 (stereo unspecified)
Inhibition (Rattus norvegicus [22]): 76%
